Screening data deposited in PubChem by several laboratories.
An excerpt weighted towards active compounds, which were near 6.8% of everything screened.
PHOSPHO1 block = inhibitors of human PHOSPHO1 phosphatase; actives 1.1% (n = 290,000); recombinant PHOSPHO1, absorbance phosphatase assay; AID 1565; inhibition, % at 13.3 µM; in the data active = inhibition above about 60%
Target sequence (Q8TCT1 whole entry, looked up): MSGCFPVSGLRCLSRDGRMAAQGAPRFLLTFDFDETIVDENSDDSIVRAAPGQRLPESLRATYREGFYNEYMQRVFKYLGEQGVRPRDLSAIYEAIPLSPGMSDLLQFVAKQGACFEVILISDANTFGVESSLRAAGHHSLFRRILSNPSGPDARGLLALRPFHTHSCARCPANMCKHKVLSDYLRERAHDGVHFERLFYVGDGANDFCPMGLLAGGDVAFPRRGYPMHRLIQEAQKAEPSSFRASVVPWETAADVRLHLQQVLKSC
AI-2 QS mod = Vibrio harveyi AI-2 quorum sensing modulation; activity change, % at 7.5 µM; actives 0.4% (n = 300,000); Vibrio harveyi JMH597 AI-2 luminescence/OD600 ratio, 9 h; active compounds read low; strain lacks LuxN and CqsS sensors; 0 = neutral-control median; in the data active = activity change below about -75%, passing the limit was not always enough;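 also: luminescence divided by OD600 gain over 9 h not by final OD600 alone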
core dimer inh = HCV core protein dimerization inhibition; TR-FRET GST/Flag-core106 dimerization, 1536-well; inhibition, % at 5 µM; actives 0.33% (n = 300,000);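 active = inhibition above the mean of all tested compounds plus 3 SD, set per screening campaign, cut at about 45% in these data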
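System: GST-tagged and Flag-tagged HCV core protein residues 1-106 / Input: core106 proteins, GST 13.5 nM and Flag 17 nM / Buffer or medium: KF-containing HEPES buffer, pH 7.45, DTT, CHAPS, BSA / Probe or stimulus: Eu-anti-GST and XL665-anti-Flag labelled anti-tag antibodies / Schedule: 4 h, 22.5 °C incubation / Technique: TR-FRET 671 and 617 nm emission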
ALR H2O2 inh = human ALR oxidase inhibition via reduced H2O2 | inhibition, % (no concentration beside the values) | AID 485317 | actives 3.8% (n = 290,000) | purified ALR, DTT oxidation, H2O2 HRP-luminol luminescence;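 active = mean replicate inhibition above about 79%, with every replicate also reaching it, limit read from the data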
Target sequence (P55789 whole entry, looked up): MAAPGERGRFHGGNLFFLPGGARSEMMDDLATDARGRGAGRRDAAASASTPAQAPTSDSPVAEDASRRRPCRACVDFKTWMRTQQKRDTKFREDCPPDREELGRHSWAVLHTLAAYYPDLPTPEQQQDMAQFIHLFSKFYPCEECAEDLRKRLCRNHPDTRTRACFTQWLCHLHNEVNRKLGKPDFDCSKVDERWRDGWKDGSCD
HSF1 activator = increases HSF-1 driven luciferase reporter signal. NIH3T3-HGL HSF-1 luciferase reporter, MG132, 8 h; 100% = twice DMSO control signal. activation, % at 9 µM. actives 1.7% (n = 300,000);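 active = mean replicate activation of at least 50% with a set share of replicates each reaching 50%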;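 also: 0% = median of the neutral control wells and 100% = twice that signal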
HSF1 inh = HSF1 inhibition. NIH3T3-HGL HSE-luciferase, MG132-induced, luminescence 8 h; active compounds read low. activity change, negative = inhibition, % at 7.5 µM (by protocol). actives 0.77% (n = 300,000);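 active = more than half of replicate wells show activity change below -50%, luminescence cut by over half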;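 also: luciferase reports HSF-1 transcriptional activity via heat shock element; 0% = median of DMSO wells and -100% = zero luminescence signal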
The depositor's hits bear a star; . = not tested or not shown.

SMILES	PHOSPHO1 block	AI-2 QS mod	core dimer inh	ALR H2O2 inh	HSF1 activator	HSF1 inh
Cc1ccc(Cl)cc1NC1=C/C(=N\S(=O)(=O)c2cccs2)c2ccccc2C1=O	14	13	22	-27	-95	-94*
CCCOC(=O)C1=C(C)NC2=C(C(=O)CCC2)C1c1ccc(N(C)C)cc1 (stereo not drawn)	-22	30	-4	91*	10	19
CC(C)C(NS(=O)(=O)c1cccc(C(F)(F)F)c1)C(=O)NCc1cccs1 (stereo not drawn)	.	.	.	-7	.	.
CCCN1C(=O)C(=O)c2cc(Cl)ccc21	.	.	.	2	.	.
O=C(O)c1ccc(/C=C2\CCCc3c2nc2ccccc2c3C(=O)O)cc1	30	18	0	-12	-1	-1
CCOc1cccc(=O)c2c(C)n(-c3ccc(C(=O)O)cc3)c(C)c12	26	32	-4	96*	-4	7
CCc1ccc(C(=O)/C=C/c2ccc([N+](=O)[O-])o2)cc1	9	42	24	10	155*	124
Cc1ccc(Oc2ccc(C(=O)NC3CCSC3=O)cn2)cc1 (stereo not drawn)	4	16	-6	99*	-10	2
CCN(C(=O)COn1nnc2ccc(S(=O)(=O)N(C)C)cc21)C1CCS(=O)(=O)C1 (stereo not drawn)	.	.	.	-2	.	.
O=C1COc2ccc(C(=O)CSc3nnc(Cc4cccs4)n3-c3ccccc3)cc2N1	33	42	9	.	-9	-3
Cc1ccc(N(C(=O)c2csnn2)C(C(=O)NC(C)(C)C)c2ccncc2)cc1 (stereo not drawn)	38	5	-2	-4	22	14
Nc1ccc(Oc2ccccc2-c2ccccc2)cc1	.	8	-1	99*	1	-4
COc1cccc(-c2nnn(CC(=O)O)n2)c1	-4	2	-5	-6	-8	-9
CCN(C(=O)COC(=O)c1ccc([N+](=O)[O-])o1)C1CCCCC1	.	.	.	-92	.	.
Brc1ccc2ncnc(NCc3ccco3)c2c1	13	5	9	4	-19	-26
COc1ccc(/C=C/C(=O)c2c(C)nc3ccccn23)cc1	-5	3	3	5	63*	31
CCOC(=O)C(C(=O)N(C)Cc1ccccc1)C1CCCCC1 (stereo not drawn)	24	29	-1	-2	-43	-32
Cc1ccc2nc(-c3ccccn3)c(NC3CCCC3)n2c1	8	44	-2	99*	4	1
Cc1ccc(C)c(S(=O)(=O)N2CCCC2CNC(=O)C(=O)NCCc2ccco2)c1 (stereo not drawn)	.	4	4	-8	2	-4
CCOC(=O)c1nn(-c2ccc(C)cc2)cc1C(=O)c1ccccc1	-2	-60	-1	0	59*	39
Cc1c(C(=O)Nc2nc3ccccc3[nH]2)oc2ccc(Br)cc12	-21	0	1	-2	18	-4
CCOC(=O)c1c(N)sc2c1CCC(CC)C2 (stereo not drawn)	51	1	2	47	3	-6
COCCNC(=S)NN(c1ccccc1)c1ccccc1	10	40	2	82*	12	-3
COc1ccc(C(=O)CC(=O)C(=O)Nc2cccc([N+](=O)[O-])c2C)cc1	36	11	-2	32	58*	19
CC(Oc1ccc(Cl)cc1)C(=O)/C=C/N(C)C (stereo not drawn)	7	23	-4	-10	54*	11
SMILES	PHOSPHO1 block	AI-2 QS mod	core dimer inh	ALR H2O2 inh	HSF1 activator	HSF1 inh
COc1ccc(/C(C#N)=C/c2ccccn2)cc1	-5	18	-10	10	68*	27
N[C@@H](Cc1ccccc1)c1nnc(SCc2ccccc2Cl)o1	10	-27	-12	98*	11	9
CCc1ccc2cccc3c2c1N=CN3C	.	11	-33	100*	-2	-4
COc1ccc(-c2nc(CS(=O)(=O)CC(=O)NC3CCCCC3C)c(C)o2)cc1 (stereo not drawn)	60	6	-17	23	-6	12
CCCNC(=O)c1nnsc1S(=O)c1ccc(Cl)cc1 (stereo not drawn)	-16	15	.	.	-96	-96*
O=C(O)c1cccc(NC(=O)c2cccc(S(=O)(=O)Nc3cccc([N+](=O)[O-])c3)c2)c1	20	26	-7	76*	-7	-3
CCCCN(C)C(=O)C1CCC(CNS(=O)(=O)c2ccc3c(c2)CC(C)N3C(=O)C2CC2)CC1 (stereo not drawn)	48	13	9	-3	61*	15
CCCSC1=N/C(=C\C=C\c2ccco2)C(=O)S1	90*	-5	44	11	-27	-24
Cc1ccc(NS(=O)(=O)c2cccc(C(=O)N3CCN(C(=O)c4ccco4)CC3)c2)cc1	.	.	.	-8	.	.
Cc1occc1-c1nnc(SCC(=O)Nc2ccccc2)n1C	19	0	1	-3	-85	-82*
Cc1cc2nc(C)n(CCCN)c2cc1C	60*	-20	0	-2	-16	-2
Nc1c(-c2ccsc2)cnc2ncnn12	11	18	1	-16	64*	31
O=C(Nc1ccc2ccccc2c1)c1ccccc1O	36	16	-1	-1	34	25
CCOCCCN(C(=O)Cn1nnc(-c2ccc(C)o2)n1)C(C(=O)NC1CCCC1)c1ccc(C)o1 (stereo not drawn)	18	10	.	.	9	0
Cc1nc(SCC(=O)c2ccccc2)n[nH]1	98*	10	-11	90*	7	-8
Cc1nn(Cc2ccccc2Cl)c(C)c1C(=O)NCC(c1cccs1)N1CCOCC1 (stereo not drawn)	.	-18	-1	.	14	0
CCOc1ccc2nc(SCC(=O)NCc3ccc(S(N)(=O)=O)cc3)sc2c1	-1	24	-2	-10	40	22
CSc1ncccc1C(=O)OCC(=O)c1ccccc1	39	14	-2	-3	12	17
COc1ccc(C2(c3ccc(O)cc3O)CC(c3ccccc3Cl)NC(=S)N2)cc1 (stereo not drawn)	15	39	27	16	16	1
COc1cc(/C=N/N(C)c2ccccc2)cc(Cl)c1O	8	31	-35	99*	-6	-9
O=[N+]([O-])c1cccc(N/N=C/c2cccc(O)c2O)c1	42	19	6	100*	65*	21
